KDM4C inh – blocks human GASC-1 (KDM4C) demethylase activity | GST-KDM4C 2-372, H3K9me3 peptide, LANCE TR-FRET | inhibition, % at 12.5 µM | 96,000 tested, 0.15% active;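 active = mean replicate inhibition above about 25%, with at least 55% of replicates also reaching it, limit read from the data, passing the limit was not always enough; inconclusive = only one of those two conditions met; inactive = neither condition met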
Target sequence (Q9H3R0 2-372 limits assumed): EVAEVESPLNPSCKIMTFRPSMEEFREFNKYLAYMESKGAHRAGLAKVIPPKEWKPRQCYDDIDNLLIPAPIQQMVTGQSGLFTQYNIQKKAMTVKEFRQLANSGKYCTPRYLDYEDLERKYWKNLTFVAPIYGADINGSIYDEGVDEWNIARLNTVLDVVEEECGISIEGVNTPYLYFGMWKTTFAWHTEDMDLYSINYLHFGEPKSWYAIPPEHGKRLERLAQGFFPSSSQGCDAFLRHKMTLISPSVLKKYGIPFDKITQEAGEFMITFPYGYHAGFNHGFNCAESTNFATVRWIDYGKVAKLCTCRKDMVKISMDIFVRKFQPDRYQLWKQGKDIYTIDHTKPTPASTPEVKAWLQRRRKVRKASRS
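Assay system: GST-GASC-1 enzyme fragment 2-372 | Amount: 10 nM enzyme | Medium: HEPES buffer, pH 7.5, plus ascorbate | Reagent: H3K9me3 peptide substrate, Fe(II), 2-oxoglutarate | Doses: Single-point compound screen | Incubation: 30 min demethylation and 1 h detection at room temperature | Measured by: LANCE TR-FRET, excitation 340 nm, emissions 618 and 671 nm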
IDH1 R132H inh – inhibitors of human IDH1 R132H; inhibition, % at 10 µM; IDH1 R132H reductase, diaphorase/resazurin fluorescence, 60 min; 70,000 tested, 0.18% active; in the data active = inhibition above about 34%; inconclusive = no clear call, values can overlap the other calls; inactive = below about 11%
Target sequence (O75874 whole entry R132H): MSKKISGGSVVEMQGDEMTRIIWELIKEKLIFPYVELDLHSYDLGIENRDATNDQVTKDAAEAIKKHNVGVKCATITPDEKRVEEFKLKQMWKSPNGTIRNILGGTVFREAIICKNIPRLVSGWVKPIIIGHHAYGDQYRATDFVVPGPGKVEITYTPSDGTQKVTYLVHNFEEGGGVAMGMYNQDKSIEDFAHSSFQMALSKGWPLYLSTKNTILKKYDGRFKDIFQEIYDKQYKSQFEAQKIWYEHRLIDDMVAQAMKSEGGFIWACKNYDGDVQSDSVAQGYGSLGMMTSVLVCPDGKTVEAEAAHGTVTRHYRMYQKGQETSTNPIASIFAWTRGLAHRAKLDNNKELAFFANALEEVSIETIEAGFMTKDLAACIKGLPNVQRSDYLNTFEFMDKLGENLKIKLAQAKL
T cruzi growth-1 – T. cruzi proliferation inhibition | T. cruzi beta-gal in NIH3T3, GalScreen luminescence, 90 h | inhibition, % at 8.34 µM | 77,000 tested, 5.9% active;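 active = mean inhibition above about 93%, with at least 55% of replicates each passing it, limit read from the data, passing the limit was not always enough; inconclusive = only one of those two conditions holds; inactive = neither condition holds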
T cruzi growth-2 – Trypanosoma cruzi proliferation inhibition; shares compounds with T cruzi growth-1; T. cruzi beta-gal in NIH3T3, GalScreen luminescence, 90 h; inhibition, % at 8.35 µM; 5,600 tested, 72% active; AID 651739;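 active = mean replicate inhibition above about 95% and at least 55% of replicates individually reaching it, limit read from the data; inconclusive = only one of the two criteria is met; inactive = neither criterion is met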
T cruzi growth-3 – Trypanosoma cruzi proliferation inhibition. inhibition, % at 2.09 µM. shares compounds with T cruzi growth-1. 5,600 tested, 21% active. T. cruzi beta-gal in NIH3T3, GalScreen luminescence, 90 h. AID 651740;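 active = mean inhibition above about 95%, with at least 55% of replicates also reaching it, limit read from the data; inconclusive = meets just one of the two conditions; inactive = meets neither condition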
3T3 cytotox – NIH/3T3 (mouse) viability loss | NIH/3T3 viability, CellTiter-Glo ATP luminescence, 90 h | AID 651742 | shares compounds with T cruzi growth-1 | cytotoxicity (signal decrease), % at 8.35 µM | 5,600 tested, 14% active;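 active = mean signal decrease across replicates above about 35% based on untreated-well scatter, with enough replicates individually passing, limit read from the data; inconclusive = no rule stated though some were filed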
3T3 cytotox 2 – kills mouse NIH/3T3 fibroblasts; 5,600 tested, 56% active; NIH/3T3 viability, CellTiter-Glo ATP luminescence, 90 h; shares compounds with T cruzi growth-1; inhibition, % at 24.9 µM;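 active = mean loss of cell viability signal at or above a set limit, and enough replicates individually reaching it; inconclusive = meets only the mean limit or only the replicate share; inactive = meets neither condition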
Of the large screens only hits and unclear results are named; the others gave an inactive call (follow-up assays come after a bar, where shown). Many of the other results were omitted from the sample, so hits are more common in it than they were.

C[C@H]1CN([C@@H](C)CO)C(=O)c2ccccc2-c2ccccc2CO[C@H]1CN(C)S(=O)(=O)c1ccc(C(F)(F)F)cc1	T cruzi growth-1 107.7 (no result: IDH1 R132H inh) | T cruzi growth-2 105.3 | T cruzi growth-3 inactive | 3T3 cytotox inactive | 3T3 cytotox 2 inactive
C[C@H](CO)N1C[C@H](C)[C@H](CN(C)Cc2ccc(C(=O)O)cc2)OCCCC[C@H](C)Oc2ccc(NC(=O)Nc3cccc4ccccc34)cc2C1=O	none (no result: IDH1 R132H inh)
CN(C)CCCNC(=O)C[C@@H]1CC[C@@H]2[C@H](COC[C@H](O)CN2S(=O)(=O)c2ccc(Cl)cc2)O1	none (no result: IDH1 R132H inh)
CN1c2ccc(-c3cccc(C#N)c3)cc2[C@@H]2[C@@H](CCN2S(=O)(=O)c2ccccc2F)[C@@H]1CO	T cruzi growth-1 91.8 (no result: IDH1 R132H inh) | T cruzi growth-2 108.2 | T cruzi growth-3 inactive | 3T3 cytotox inconclusive | 3T3 cytotox 2 inactive
C[C@H](CO)N1C[C@H](C)[C@H](CN(C)C(=O)c2ccccc2)Oc2cc(/C=C/c3ccccc3)ccc2S1(=O)=O	T cruzi growth-1 126.6 (no result: KDM4C inh) | T cruzi growth-2 100.7 | T cruzi growth-3 inactive | 3T3 cytotox inactive | 3T3 cytotox 2 inactive
C[C@@H]1CN([C@H](C)CO)C(=O)c2cc(C#CCC3CCCC3)cnc2O[C@H]1CN(C)C(=O)CN(C)C	none (no result: T cruzi growth-1)
O=C(C1CCCC1)N1CCCCN2[C@H](C1)[C@@H](c1ccc(C#CC3CC3)cc1)[C@@H]2CO	none (no result: KDM4C inh, IDH1 R132H inh)
O=C(NCC[C@H]1CC[C@H](NS(=O)(=O)Cc2ccccc2)[C@H](CO)O1)C1CC1	none (no result: T cruzi growth-1)
C[C@H]1CCCCO[C@@H](CN(C)C(=O)Nc2ccc(F)cc2)[C@@H](C)CN([C@@H](C)CO)C(=O)c2cc(NC(=O)Nc3ccccc3)ccc2O1	none (no result: IDH1 R132H inh)
COc1cccc(-c2ccc3c(c2)[C@H]2[C@H](CCN2S(=O)(=O)c2ccc(F)cc2)[C@H](CO)N3C)c1	T cruzi growth-1 101.0 (no result: IDH1 R132H inh) | T cruzi growth-2 103.1 | T cruzi growth-3 100.0 | 3T3 cytotox inactive | 3T3 cytotox 2 inactive
O=C(CSc1nnc(-c2ccc(Cl)cc2)o1)N1c2ccccc2Sc2ccccc21	none (no result: KDM4C inh, T cruzi growth-1)
C[C@@H]1CCCCO[C@H](CN(C)Cc2ccc(C(F)(F)F)cc2)[C@H](C)CN([C@H](C)CO)C(=O)c2cc(NC(=O)Nc3cccc4ccccc34)ccc2O1	T cruzi growth-1 inconclusive | T cruzi growth-2 105 | T cruzi growth-3 117 | 3T3 cytotox inactive | 3T3 cytotox 2 inactive
Cc1noc(C)c1NC(=O)N(C)C[C@@H]1Oc2cc(C#CCN(C)C)ccc2S(=O)(=O)N([C@@H](C)CO)C[C@H]1C	none
COc1cccc(S(=O)(=O)N2CCCCN3[C@H](CO)[C@H](c4ccc(C#CC(C)C)cc4)[C@H]3C2)c1	T cruzi growth-1 97 (no result: IDH1 R132H inh) | T cruzi growth-2 106 | T cruzi growth-3 108 | 3T3 cytotox inactive | 3T3 cytotox 2 103
Cc1ccc(S(=O)(=O)Nc2ccc3c(c2)CC(=O)N([C@H](C)CO)C[C@@H](C)[C@H](CN(C)S(=O)(=O)c2ccc(F)cc2)O3)cc1	none
COc1ccc(OC)c(NC(=O)CC2NCCNC2=O)c1 (stereo not given)	none (no result: KDM4C inh, T cruzi growth-1)
CO[C@H]1CN(C)C(=O)c2ccc(NC(C)=O)cc2OC[C@@H](C)N(C(=O)CC2CC2)C[C@H]1C	none
O=C(c1cnccn1)N1CC[C@H]2[C@H](CO)Nc3ccc(-c4ccccc4F)cc3[C@H]21	T cruzi growth-1 99 (no result: IDH1 R132H inh) | T cruzi growth-2 96 | T cruzi growth-3 inactive | 3T3 cytotox inactive | 3T3 cytotox 2 inactive
CC(C)NC(=O)N[C@H]1C=C[C@@H](CC(=O)NCc2ccc(Oc3ccccc3)cc2)O[C@@H]1CO	none
CCC(=O)N(C)C[C@H]1Oc2cc(C#CC3CCCC3)ccc2S(=O)(=O)N([C@@H](C)CO)C[C@H]1C	none (no result: IDH1 R132H inh)
Cc1cccc(-c2nnc(SCC(=O)Nc3cccc(C)c3C)n2C)c1	none (no result: KDM4C inh, T cruzi growth-1)
O=C(Nc1ccc(S(=O)(=O)Nc2nccs2)cc1)C1c2ccccc2Oc2ccccc21	none (no result: KDM4C inh, T cruzi growth-1)
C[C@@H]1CN([C@H](C)CO)C(=O)c2ccccc2-c2ccccc2CO[C@H]1CN(C)C(=O)Nc1ccnc(N2CCOCC2)c1	T cruzi growth-1 inconclusive | T cruzi growth-2 96 | T cruzi growth-3 inactive | 3T3 cytotox inactive | 3T3 cytotox 2 inactive
C[C@H]1CCCCO[C@@H](CN(C)C(=O)Nc2ccc(C(F)(F)F)cc2)[C@@H](C)CN([C@@H](C)CO)C(=O)c2cc(NC(=O)Nc3ccc4c(c3)OCO4)ccc2O1	T cruzi growth-1 121.1 (no result: IDH1 R132H inh) | T cruzi growth-2 104.8 | T cruzi growth-3 109.4 | 3T3 cytotox inactive | 3T3 cytotox 2 inactive
COc1ccc(CN(C)C[C@@H]2OCCCC[C@H](C)Oc3ccc(NC(=O)c4ccccc4)cc3C(=O)N([C@H](C)CO)C[C@@H]2C)cc1	none (no result: IDH1 R132H inh)
CC(C)C#Cc1ccc2c(c1)O[C@H](CN(C)Cc1ccncc1)[C@H](C)CN([C@H](C)CO)S2(=O)=O	T cruzi growth-1 101 | T cruzi growth-2 99 | T cruzi growth-3 inactive | 3T3 cytotox inconclusive | 3T3 cytotox 2 50
CN1c2ccc(-c3cccc(C#N)c3)cc2[C@@H]2[C@@H](CCN2C(=O)CC2CC2)[C@H]1CO	none (no result: IDH1 R132H inh)
C[C@@H]1CCCCO[C@H](CN(C)Cc2ccc(C(F)(F)F)cc2)[C@@H](C)CN([C@H](C)CO)C(=O)c2cc(NC(=O)Nc3cccc4ccccc34)ccc2O1	T cruzi growth-1 inconclusive (no result: IDH1 R132H inh) | T cruzi growth-2 107 | T cruzi growth-3 inactive | 3T3 cytotox inactive | 3T3 cytotox 2 inactive
CC(C)CC#Cc1ccc2c(c1)O[C@H](CN(C)S(=O)(=O)c1cccc(F)c1)[C@H](C)CN([C@H](C)CO)S2(=O)=O	T cruzi growth-1 112 | T cruzi growth-2 100 | T cruzi growth-3 116 | 3T3 cytotox inactive | 3T3 cytotox 2 98
CCc1cnc(N2[C@H](C#N)[C@H](c3ccc(C4=CCCC4)cc3)[C@H]2CO)s1	none (no result: IDH1 R132H inh)
O=C(C[C@@H]1CC[C@H]2[C@@H](COC[C@@H](O)CN2Cc2ccncc2)O1)NCC1CC1	none (no result: IDH1 R132H inh)
COc1cccc(-c2ccc([C@H]3[C@H]4CN(C(=O)c5ccc6c(c5)OCO6)CCCCN4[C@H]3CO)cc2)c1	none (no result: IDH1 R132H inh)
CN1c2ccc(-c3cccc(F)c3)cc2[C@H]2[C@H](CCN2C(=O)CC2CC2)[C@@H]1CO	T cruzi growth-1 98 (no result: IDH1 R132H inh) | T cruzi growth-2 102 | T cruzi growth-3 inactive | 3T3 cytotox inactive | 3T3 cytotox 2 inactive
C[C@@H]1CN([C@@H](C)CO)C(=O)Cc2cc(NS(=O)(=O)c3ccc(F)cc3)ccc2O[C@@H]1CN(C)Cc1ccc(-c2ccccc2)cc1	none
CN1c2ccc(-c3cccc(C#N)c3)cc2[C@@H]2[C@@H](CCN2S(=O)(=O)c2ccccc2F)[C@H]1CO	none (no result: IDH1 R132H inh)
